Assay results as given in ChEMBL document CHEMBL1944562, “Design, synthesis of some new (2-aminothiazol-4-yl)methylester derivatives as possible antimicrobial and antitubercular agents” (2012).
Values after ≈ are worked out from the molar mass of the structure shown.

How the values were obtained:
Assay type in all cases: functional
[1] = system: Aspergillus flavus; assay: Antifungal activity against Aspergillus flavus NCIM N0.524 at MIC after 3 to 4 days
In short: (§1)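 Fungal suspension made by transferring a loopful of culture to 3 mL saline and seeding agar plates, 20 mL agar per dish, dried 1 h at 37 °C. Punched wells loaded with test compound in DMSO at its MIC. DMSO-only control. Triplicate plates held 3-4 days at 37 °C. Inhibition zone diameter measured.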

[2] = system: Staphylococcus aureus; assay: Antibacterial activity against Staphylococcus aureus ATCC 25923 after 16 to 18 hrs by serial plate dilution method
[3] = system: Staphylococcus aureus; assay: Antibacterial activity against Staphylococcus aureus ATCC 25923 at […] after 3 to 4 days
In short: (§2)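 Agar well diffusion on seeded agar plates, 20 mL agar per dish, dried 1 h at 37 °C. Wells punched and loaded with test compound in DMSO at its MIC. DMSO-only control. Plates run in triplicate and kept 3-4 days at 37 °C. Inhibition zone diameter measured.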

[4] = system: Pseudomonas aeruginosa; assay: Antibacterial activity against Pseudomonas aeruginosa ATCC 27853 after 16 to 18 hrs by […]
[5] = system: Bacillus subtilis; assay: Antibacterial activity against Bacillus subtilis at MIC after 3 to 4 days; in short: as §2
[6] = system: Mycolicibacterium fortuitum; assay: Antitubercular activity against Mycobacterium fortuitum ATCC 19542 after 7 days by resazurin assay; conditions: ATCC 19542, 168 h
In short: (§3)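 Middlebrook 7H9 broth with 10% OADC, culture adjusted to McFarland 2. 50 µL culture added to 150 µL fresh medium. Stocks at 2 mg/mL in DMF, tested first at 1, 10 and 100 µg/mL, then at 0.3125-5 µg/mL. DMF controls. After 7 days at 37 °C, 0.01% resazurin added. Blue-to-pink change read for MIC.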

[7] = system: Klebsiella pneumoniae; assay: Antibacterial activity against Klebsiella pneumoniae after 16 to 18 hrs by […]
[8] = system: Trichophyton mentagrophytes; assay: Antifungal activity against Trichophyton mentagrophytes at MIC after 3 to 4 days; in short: as §1
[9] = system: Talaromyces marneffei; assay: Antifungal activity against Penicillium marneffei at MIC after 3 to 4 days; in short: as §1
[10] = system: Candida albicans; assay: Antifungal activity against Candida albicans at MIC after 3 to 4 days; in short: as §1
[11] = system: Trichophyton mentagrophytes; assay: Antifungal activity against Trichophyton mentagrophytes after 3 to 4 days by serial plate dilution method
[12] = system: Pseudomonas aeruginosa; assay: Antibacterial activity against Pseudomonas aeruginosa ATCC 27853 at MIC after 3 to 4 days; in short: as §2
[13] = system: Mycobacterium tuberculosis; assay: Antitubercular activity against Mycobacterium tuberculosis H37Rv after 7 days by resazurin assay; conditions: 168 h
In short: (§4)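 M. tuberculosis H37Rv ATCC 27294 grown in Middlebrook 7H9 broth with 10% OADC and adjusted to McFarland 2. Culture was diluted 1:4 into fresh medium. Compounds came from 2 mg/mL DMF stocks, screened first at 1, 10 and 100, then at 0.3125–5. DMF-only controls were included. After 7 days at 37 °C, 0.01% resazurin was added; a blue-to-pink change marked growth, and the MIC was read.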

[14] = system: Escherichia coli; assay: Antibacterial activity against Escherichia coli ATCC 25922 after 16 to 18 hrs by […]
[15] = system: Bacillus subtilis; assay: Antibacterial activity against Bacillus subtilis after 16 to 18 hrs by […]
[16] = system: Mycolicibacterium smegmatis; assay: Antitubercular activity against Mycobacterium smegmatis ATCC 19420 after 7 days by resazurin assay; conditions: ATCC 19420, 168 h; in short: as §3
[17] = system: Candida albicans; assay: Antifungal activity against Candida albicans after 3 to 4 days by serial plate dilution method
[18] = system: Talaromyces marneffei; assay: Antifungal activity against Penicillium marneffei after 3 to 4 days by serial plate dilution method
[19] = system: Aspergillus fumigatus; assay: Antifungal activity against Aspergillus fumigatus NCIM N0.902 at MIC after 3 to 4 days; in short: as §1
[20] = system: Klebsiella pneumoniae; assay: Antibacterial activity against Klebsiella pneumoniae at MIC after 3 to 4 days; in short: as §2
[21] = system: Mycobacterium tuberculosis; assay: Antitubercular activity against Mycobacterium tuberculosis H37Rv assessed as growth inhibition after 7 days by resazurin assay; in short: as §4
[22] = system: Aspergillus flavus; assay: Antifungal activity against Aspergillus flavus NCIM N0.524 after 3 to 4 days by serial plate dilution method
[23] = system: Escherichia coli; assay: Antibacterial activity against Escherichia coli ATCC 25922 at MIC after 3 to 4 days; in short: as §2
[24] = system: Aspergillus fumigatus; assay: Antifungal activity against Aspergillus fumigatus NCIM N0.902 after 3 to 4 days by serial plate dilution method

N#Cc1ccccc1C(=O)OCc1csc(N)n1
diameter of the inhibition zone (DIZ) [1]: 11 mm | MIC [2]: 12.5 µg/mL (≈ 48.2 µM) | diameter of the inhibition zone (DIZ) [3]: 11 mm | MIC [4]: 6.25 µg/mL (≈ 24.1 µM) | diameter of the inhibition zone (DIZ) [5]: <10 mm | MIC [6]: > 100 µg/mL | MIC [7]: 12.5 µg/mL (≈ 48.2 µM) | diameter of the inhibition zone (DIZ) [8]: <10 mm | diameter of the inhibition zone (DIZ) [9]: <10 mm | diameter of the inhibition zone (DIZ) [10]: 16 mm | MIC [11]: 25 µg/mL (≈ 96.4 µM) | diameter of the inhibition zone (DIZ) [12]: 16 mm | MIC [13]: 5 µg/mL (≈ 19.3 µM) | MIC [14]: 6.25 µg/mL (≈ 24.1 µM) | MIC [15]: 25 µg/mL (≈ 96.4 µM) | MIC [16]: > 100 µg/mL | MIC [17]: 6.25 µg/mL (≈ 24.1 µM) | MIC [18]: 25 µg/mL (≈ 96.4 µM) | diameter of the inhibition zone (DIZ) [19]: 11 mm | diameter of the inhibition zone (DIZ) [20]: 11 mm | growth inhibition (GI) [21]: <90% | MIC [22]: 12.5 µg/mL (≈ 48.2 µM) | diameter of the inhibition zone (DIZ) [23]: 16 mm | MIC [24]: 12.5 µg/mL (≈ 48.2 µM)

Nc1nc(COC(=O)c2cccs2)cs1
diameter of the inhibition zone (DIZ) [1]: <10 mm | MIC [2]: 12.5 µg/mL (≈ 52 µM) | diameter of the inhibition zone (DIZ) [3]: 11 mm | MIC [4]: 6.25 µg/mL (≈ 26 µM) | diameter of the inhibition zone (DIZ) [5]: <10 mm | MIC [6]: 10 µg/mL (≈ 41.6 µM) | MIC [7]: 25 µg/mL (≈ 104 µM) | diameter of the inhibition zone (DIZ) [8]: 16 mm | diameter of the inhibition zone (DIZ) [9]: <10 mm | diameter of the inhibition zone (DIZ) [10]: 11 mm | MIC [11]: 6.25 µg/mL (≈ 26 µM) | diameter of the inhibition zone (DIZ) [12]: 16 mm | MIC [13]: 10 µg/mL (≈ 41.6 µM) | MIC [14]: 6.25 µg/mL (≈ 26 µM) | MIC [15]: 25 µg/mL (≈ 104 µM) | MIC [16]: 10 µg/mL (≈ 41.6 µM) | MIC [17]: 12.5 µg/mL (≈ 52 µM) | MIC [18]: 25 µg/mL (≈ 104 µM) | diameter of the inhibition zone (DIZ) [19]: 16 mm | diameter of the inhibition zone (DIZ) [20]: <10 mm | growth inhibition (GI) [21]: <90% | MIC [22]: 25 µg/mL (≈ 104 µM) | diameter of the inhibition zone (DIZ) [23]: 16 mm | MIC [24]: 6.25 µg/mL (≈ 26 µM)

Nc1nc(COC(=O)c2cccc([N+](=O)[O-])c2Cl)cs1
diameter of the inhibition zone (DIZ) [1]: <10 mm | MIC [2]: 12.5 µg/mL (≈ 39.8 µM) | diameter of the inhibition zone (DIZ) [3]: 11 mm | MIC [4]: 25 µg/mL (≈ 79.7 µM) | diameter of the inhibition zone (DIZ) [5]: 11 mm | MIC [6]: 10 µg/mL (≈ 31.9 µM) | MIC [7]: 6.25 µg/mL (≈ 19.9 µM) | diameter of the inhibition zone (DIZ) [8]: <10 mm | diameter of the inhibition zone (DIZ) [9]: 11 mm | diameter of the inhibition zone (DIZ) [10]: <10 mm | MIC [11]: 25 µg/mL (≈ 79.7 µM) | diameter of the inhibition zone (DIZ) [12]: <10 mm | MIC [13]: 0.625 µg/mL (≈ 1.99 µM) | MIC [14]: 12.5 µg/mL (≈ 39.8 µM) | MIC [15]: 12.5 µg/mL (≈ 39.8 µM) | MIC [16]: 1 µg/mL (≈ 3.19 µM) | MIC [17]: 25 µg/mL (≈ 79.7 µM) | MIC [18]: 12.5 µg/mL (≈ 39.8 µM) | diameter of the inhibition zone (DIZ) [19]: <10 mm | diameter of the inhibition zone (DIZ) [20]: 16 mm | growth inhibition (GI) [21]: 90% | MIC [22]: 25 µg/mL (≈ 79.7 µM) | diameter of the inhibition zone (DIZ) [23]: 11 mm | MIC [24]: 25 µg/mL (≈ 79.7 µM)

N#Cc1ccc(C(=O)OCc2csc(N)n2)cn1
diameter of the inhibition zone (DIZ) [1]: <10 mm | MIC [2]: 6.25 µg/mL (≈ 24 µM) | diameter of the inhibition zone (DIZ) [3]: 16 mm | MIC [4]: 6.25 µg/mL (≈ 24 µM) | diameter of the inhibition zone (DIZ) [5]: 16 mm | MIC [6]: > 100 µg/mL | MIC [7]: 6.25 µg/mL (≈ 24 µM) | diameter of the inhibition zone (DIZ) [8]: 16 mm | diameter of the inhibition zone (DIZ) [9]: <10 mm | diameter of the inhibition zone (DIZ) [10]: <10 mm | MIC [11]: 6.25 µg/mL (≈ 24 µM) | diameter of the inhibition zone (DIZ) [12]: 16 mm | MIC [13]: > 100 µg/mL | MIC [14]: 6.25 µg/mL (≈ 24 µM) | MIC [15]: 6.25 µg/mL (≈ 24 µM) | MIC [16]: > 100 µg/mL | MIC [17]: 25 µg/mL (≈ 96.1 µM) | MIC [18]: 25 µg/mL (≈ 96.1 µM) | diameter of the inhibition zone (DIZ) [19]: 16 mm | diameter of the inhibition zone (DIZ) [20]: 16 mm | growth inhibition (GI) [21]: 0% | MIC [22]: 25 µg/mL (≈ 96.1 µM) | diameter of the inhibition zone (DIZ) [23]: 16 mm | MIC [24]: 6.25 µg/mL (≈ 24 µM)

Nc1nc(COC(=O)c2c(F)cccc2Cl)cs1
diameter of the inhibition zone (DIZ) [1]: <10 mm | MIC [2]: 6.25 µg/mL (≈ 21.8 µM) | diameter of the inhibition zone (DIZ) [3]: 16 mm | MIC [4]: 12.5 µg/mL (≈ 43.6 µM) | diameter of the inhibition zone (DIZ) [5]: 16 mm | MIC [6]: 10 µg/mL (≈ 34.9 µM) | MIC [7]: 12.5 µg/mL (≈ 43.6 µM) | diameter of the inhibition zone (DIZ) [8]: <10 mm | diameter of the inhibition zone (DIZ) [9]: <10 mm | diameter of the inhibition zone (DIZ) [10]: 11 mm | MIC [11]: 25 µg/mL (≈ 87.2 µM) | diameter of the inhibition zone (DIZ) [12]: 11 mm | MIC [13]: 0.625 µg/mL (≈ 2.18 µM) | MIC [14]: 25 µg/mL (≈ 87.2 µM) | MIC [15]: 6.25 µg/mL (≈ 21.8 µM) | MIC [16]: 10 µg/mL (≈ 34.9 µM) | MIC [17]: 12.5 µg/mL (≈ 43.6 µM) | MIC [18]: 25 µg/mL (≈ 87.2 µM) | diameter of the inhibition zone (DIZ) [19]: <10 mm | diameter of the inhibition zone (DIZ) [20]: 11 mm | growth inhibition (GI) [21]: 95% | MIC [22]: 25 µg/mL (≈ 87.2 µM) | diameter of the inhibition zone (DIZ) [23]: <10 mm | MIC [24]: 25 µg/mL (≈ 87.2 µM)

Nc1nc(COC(=O)c2c(F)cc(F)cc2F)cs1
diameter of the inhibition zone (DIZ) [1]: 16 mm | MIC [2]: 25 µg/mL (≈ 86.7 µM) | diameter of the inhibition zone (DIZ) [3]: <10 mm | MIC [4]: 6.25 µg/mL (≈ 21.7 µM) | diameter of the inhibition zone (DIZ) [5]: <10 mm | MIC [6]: > 100 µg/mL | MIC [7]: 25 µg/mL (≈ 86.7 µM) | diameter of the inhibition zone (DIZ) [8]: 16 mm | diameter of the inhibition zone (DIZ) [9]: 16 mm | diameter of the inhibition zone (DIZ) [10]: 16 mm | MIC [11]: 6.25 µg/mL (≈ 21.7 µM) | diameter of the inhibition zone (DIZ) [12]: 16 mm | MIC [13]: 5 µg/mL (≈ 17.3 µM) | MIC [14]: 6.25 µg/mL (≈ 21.7 µM) | MIC [15]: 25 µg/mL (≈ 86.7 µM) | MIC [16]: 10 µg/mL (≈ 34.7 µM) | MIC [17]: 6.25 µg/mL (≈ 21.7 µM) | MIC [18]: 6.25 µg/mL (≈ 21.7 µM) | diameter of the inhibition zone (DIZ) [19]: 16 mm | diameter of the inhibition zone (DIZ) [20]: <10 mm | growth inhibition (GI) [21]: <90% | MIC [22]: 6.25 µg/mL (≈ 21.7 µM) | diameter of the inhibition zone (DIZ) [23]: 16 mm | MIC [24]: 6.25 µg/mL (≈ 21.7 µM)
